This is an account of results in publication PMC8965017 (International Journal of Nanomedicine, 2022).

Series [1] concerns MDA-MB-231 cells. The experiment in a line: In vitro cytotoxicity, MTT assay. To be noted: 5-100 μM, 24 and 48 h. The class given is cell-based, human. Summed up:
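MDA-MB-231 cells were seeded at 1×10^4 cells/well for 24 h. Medium was then replaced with single drugs, their combination or the nanoparticle formulation at 5, 10, 20, 50, 75 and 100 μM. After 24 or 48 h, MTT was added for 4 h and absorbance was read at 490 nm. Survival was calculated from blank, treated and control OD; mean ± SD, n = 3.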

The next series can be described thus: In vivo safety. Set-up: species or system BALB/c nude mice. The conditions noted are these: after treatment. The essentials:
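At the end of treatment, blood from the MDA-MB-231 xenograft-bearing nude mice was assayed for serum AST, ALT, AKP, BUN and creatinine. Major organs (heart, liver, spleen, lung, kidney) were taken for HE staining. Mean ± SD, n = 3.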

Series [2] concerns MDA-MB-231 cells. Put plainly: Calcein-AM/PI staining. To be noted: DAS concentration 10 µM, 24 h. The class given is cell-based, human. Summed up:
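MDA-MB-231 cells (RPMI-1640, 10% FBS, 1% penicillin-streptomycin; 37°C, 5% CO2) were seeded at 1×10^4 cells/well and grown overnight. They were then exposed for 24 h to free drugs, their combination or the nanoparticle formulation at a DAS concentration of 10 µM. Cells were stained with calcein-AM/PI at 37°C for 30 min and imaged by fluorescence microscopy.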

In series [3] the test system is MDA-MB-231 cells. The experiment in a line: Cell uptake of C6-labelled micelles. The class given is cell-based, human. The conditions noted are these: MDA-MB-231, 1 h and 4 h. The essentials:
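Coumarin 6 was loaded into the polymer micelles by film dispersion. MDA-MB-231 cells were seeded overnight at 1×10^4 cells/well and given free C6 or C6-micelles; one group was pretreated with HA (10 mg/mL) for 0.5 h to block the receptor. After 1 h or 4 h at 37°C, cells were PBS-washed three times, paraformaldehyde-fixed for 10 min, DAPI-stained for 10 min at room temperature and viewed by fluorescence microscopy.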

The subject of series [4] is MDA-MB-231 tumor-bearing mice. Put plainly: In vivo antitumor efficacy. To be noted: 5 mg/kg once every 3 days, 6 times, day 18. On the set-up: species or system BALB/c nude mice. Summed up:
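Female BALB/c nude mice aged 4–5 weeks carried subcutaneous MDA-MB-231 tumours. At about 100 mm3 they were randomised into 5 groups (n = 6): PBS, single drugs, combination or nanoparticles. From day 0, intravenous doses of 5 mg/kg were given every 3 days, 6 times in total. Tumour length and width were measured by caliper before each dose to calculate volume, and tumours were excised after the last dose.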

As to `O=C(c1cc(Cc2n[nH]c(=O)c3ccccc23)ccc1F)N1CCN(C(=O)C2CC2)CC1` [OLA, Olaparib], in the series with MDA-MB-231 cells [1], the “toxicity to MDA-MB-231 cells (MTT)” value was “low toxicity”. The “serum indicators of liver and renal function (AST, ALT, BUN, CRE) vs normal mice” value in “In vivo safety” is reported as “significantly increased”. Moreover, the “live/dead fluorescence (green living, red dead)” value in the series on MDA-MB-231 cells [2] is “no obvious red appearance”. For the compound `CCN(CC)c1ccc2cc(-c3nc4ccccc4s3)c(=O)oc2c1` [C6, coumarin 6], in the series with MDA-MB-231 cells [3], the “cellular uptake (green fluorescence of C6)” value is on record as “weak green fluorescence”. As to `Cc1nc(Nc2ncc(C(=O)Nc3c(C)cccc3Cl)s2)cc(N2CCN(CCO)CC2)n1` [DAS, Dasatinib], in series [4], the “tumor growth inhibition rate (TGI)” value came out at 49.83%.
